Shown are actives, neighbours in structure and some others; about 2.1% of the full set was active somewhere.
PKA-R2B activ – activators of human PKA-R2B complex; P22694+P31323; PKA-R2B holoenzyme dissociation, Cy5-IP20 fluorescence polarization; R2B truncated from residue 108, S112A mutant; 0% DMSO only, 100% 113 µM cGMP; activation, % at 11.4 µM; actives 0.079% (n = 340,000); AID 504700;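 active means activation above a cutoff set at the mean over all compounds plus 3 SD, cut at about 18% in these data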;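 further: higher means more holoenzyme dissociation and a rise in polarization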
Target sequence (P31323 whole entry, looked up, other chains not shown, the tested form may be a part): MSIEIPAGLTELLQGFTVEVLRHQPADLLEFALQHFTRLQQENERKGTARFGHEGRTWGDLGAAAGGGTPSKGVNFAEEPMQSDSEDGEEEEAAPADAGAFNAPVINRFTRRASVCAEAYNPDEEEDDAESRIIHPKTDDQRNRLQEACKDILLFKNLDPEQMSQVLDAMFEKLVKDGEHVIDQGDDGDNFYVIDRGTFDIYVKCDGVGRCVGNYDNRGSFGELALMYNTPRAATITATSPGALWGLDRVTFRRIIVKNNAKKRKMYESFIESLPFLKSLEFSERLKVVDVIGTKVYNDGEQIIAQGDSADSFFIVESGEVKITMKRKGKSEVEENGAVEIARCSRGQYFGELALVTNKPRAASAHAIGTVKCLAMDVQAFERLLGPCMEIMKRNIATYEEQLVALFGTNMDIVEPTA
MsrA act – activators of bovine methionine sulfoxide reductase A; activation, % at 10.6 µM; actives 0.3% (n = 360,000); purified bovine MsrA, absorbance read-out; in the data active means activation above about 7.5%;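 further: 0% = vehicle and 100% = reference activator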
PKA-R1A activ – PKA-R1A complex activation; P00514+P68181; PKA-R1A dissociation, Cy5-IP20 fluorescence polarization; scaled: DMSO 0%, 113 µM cGMP 100%; activation, % at 11.4 µM; actives 0.083% (n = 340,000);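 active means percent activation above the mean of all tested compounds plus 3 SD, cut at about 19% in these data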;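 further: higher means more PKAc released from R1A so a rise in polarization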
IMP-1 inhibitor – blocks Pseudomonas aeruginosa IMP-1 metallo-beta-lactamase; inhibition, % at 5.6 µM; actives 0.45% (n = 290,000); purified IMP-1, nitrocefin hydrolysis, epi-absorbance fluorescence;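 active means inhibition above the mean plus 3 SD of all compounds in the same screening run, cut at about 4.5% in these data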;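 further: 0% = IMP-1 with DMSO and 100% = DMSO wells lacking enzyme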
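System: purified IMP-1 / Input: IMP-1 dispensed at 0.2 nM / Medium: 50 mM HEPES pH 7.1, 50 µM ZnSO4, 0.05% Brij 35 / Timing: 15 min enzyme–compound preincubation, then 25 min nitrocefin reaction, 25 °C / Technique: plate fluorescence quenching by hydrolysis product, ex 480/em 530 nm / Repeats: singlicate testing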
VIM-2 inhibitor – inhibitors of Pseudomonas aeruginosa VIM-2 metallo-beta-lactamase | inhibition, % at 5.6 µM | purified VIM-2, nitrocefin hydrolysis, epi-absorbance fluorescence | actives 0.89% (n = 290,000);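 active means inhibition above the mean of all tested compounds plus 3 SD, cutoff set per screening run, cut at about 7.5% in these data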;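 further: red hydrolysis product quenches plate fluorescence so inhibitors raise well fluorescence; 0% = enzyme with DMSO and 100% = DMSO without enzyme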
MsrA inhibitor – bovine MsrA inhibition; purified bovine MsrA, absorbance read-out; inhibition, % at 15.5 µM; actives 0.75% (n = 360,000); in the data active means inhibition above about 4.5%;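 further: 0% = vehicle wells with enzyme and 100% = reference inhibitor wells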
* = called active by the depositor; . = no result shown.

SMILES	PKA-R2B activ	MsrA act	PKA-R1A activ	IMP-1 inhibitor	VIM-2 inhibitor	MsrA inhibitor
O=C(C(O)c1ccc(Br)cc1)N1CCC(Nc2ccc3[nH]ncc3c2)CC1 (stereo unspecified)	.	-2.5	.	.	.	-0.1
COc1ccc(NC(=O)NNC(=O)c2ccc(-c3ccccc3)cc2)cc1	6.4	-1.6	7.1	4.9*	-0.9	0.1
O=C(N/N=C/c1ccc(OC(=O)c2cccc(F)c2)cc1)c1cccnc1	4.3	-0.9	-8.3	4.6*	1.1	-0.3
CCOC(=O)c1cnc(-n2cc(C)cn2)nc1NCc1ccc2c(c1)OCO2	-3.4	-1.7	-1.2	-5.3	8.1*	-0.7
COc1cc(C[C@H](C)[C@H](C)Cc2ccc3c(c2)OCO3)ccc1O	-9.6	16.4*	-2.2	.	.	.
C=CCn1c(CCCNC(=O)C(C)(C)C)nc2ccccc21	5.1	0.5	3.4	-1.0	1.4	0.3
Cc1ccc(NC(=O)Cn2cncc2-c2ccc([N+](=O)[O-])cc2)cc1C	-2.5	-1.1	-8.1	11.9*	-1.9	0.3
O=C(COc1ccc(Cl)cc1)NCc1nnc2c3ccccc3c(-c3ccccc3)nn12	-12.5	-5.4	-5.6	-1.3	0.1	0.3
N#CC1=C(S)N(c2ccccc2)C(c2ccc(-c3ccccc3Cl)o2)NC1=O (stereo unspecified)	3.0	-2.8	5.4	12.1*	1.8	1.6
CCc1cc(=O)oc2c(C)c(OC(C)C(=O)NC3CC(C)(C)NC(C)(C)C3)ccc12 (stereo unspecified)	0.6	-4.5	5.2	1.5	8.1*	1.8
c1coc(-c2nnc3sc(-c4cccs4)nn23)c1	1.0	0.7	-5.8	-0.4	7.9*	0.7
COc1ccc(C(CNC(=O)c2ccc(S(=O)(=O)Nc3cccc(C)c3C)cc2)N2CCOCC2)cc1 (stereo unspecified)	-1.1	-2.3	-0.7	.	.	-0.1
CCC1=C/C(=C/N(C)c2ccccc2)C(=O)S1	-2.0	-5.4	-1.5	6.1*	2.6	1.4
CCOc1ccc(S(=O)(=O)N(CC(=O)N2CCC(C(N)=O)CC2)c2ccc(F)cc2)cc1	-5.9	-8.8	1.9	-1.8	-1.5	-0.1
CCN(C[C@H]1N[C@@](C)(C(=O)OC)[C@H]2C(=O)N(C)C(=O)[C@@H]12)S(=O)(=O)c1ccc(OC)cc1	6.3	-1.8	-5.4	.	.	0.7
COc1ccccc1/C=C/C=N/NC(=O)c1ccco1	-5.5	-6.3	4.3	-3.6	-3.2	4.6*
COc1ccc(N2C(=O)c3n[nH]c(C)c3C2c2ccc(F)cc2)cc1 (stereo unspecified)	.	.	.	.	.	2.0
Cc1c(OCC(=O)NCC(O)c2ccccc2)ccc2c3c(c(=O)oc12)CCCC3 (stereo unspecified)	2.0	-2.5	-1.9	-2.9	9.3*	0.3
COc1ccc(-c2cc(C(=O)Nc3cc(Br)ccc3O)no2)cc1	-1.9	-3.1	1.5	52.4*	0.0	-1.2
COc1cccc(COC(=O)C2CC(=O)N(Cc3ccc(C)cc3)C2)c1OC (stereo unspecified)	2.6	-1.1	-0.5	.	.	-1.2
S=c1[nH]nc(-c2ccc(Cl)cc2)n1/N=C/C=C/c1ccco1	.	-1.4	.	-3.1	-3.3	2.0
CC1CCN(C(=O)c2ccc3c(c2NCCO)C(=O)c2ccccc2C3=O)CC1	13.5	2.1	2.6	-4.7	-0.3	2.5
Cc1cccc(N2CCN(CC(=O)N(C3CCCC3)C3CCS(=O)(=O)C3)CC2)c1C (stereo unspecified)	-8.9	1.0	12.4	.	.	-0.5
CCOC(=O)c1ccc(N2CN(C3CCCCC3)CNC2=S)cc1	-5.2	-1.9	-3.0	7.2*	-0.4	0.2
O=C(C1CC1)N1CCN(c2ccc([N+](=O)[O-])cc2-n2cccc2)CC1	1.1	-1.9	-5.4	-1.2	-1.5	0.3
SMILES	PKA-R2B activ	MsrA act	PKA-R1A activ	IMP-1 inhibitor	VIM-2 inhibitor	MsrA inhibitor
O=C(N/N=C/C=C/c1ccc([N+](=O)[O-])cc1)c1cccs1	0.0	-1.4	-1.0	-1.9	-2.6	1.9
COc1cccc(/C=N/NC(=O)c2ccc(-c3ccccc3)cc2)c1O	-0.7	-4.8	-13.6	-1.9	-4.0	2.2
c1ccc(-c2cc(-c3nn4c(-c5ccco5)nnc4s3)c3ccccc3n2)cc1	-2.4	-12.1	-8.2	-1.8	2.1	.
COc1ccc(/C=C2\CCc3c2nc2ccccc2c3C(=O)O)cc1OC	-4.5	-2.7	-2.9	1.9	-0.8	2.7
CCNc1ccc(Br)cc(C(=O)/C=C/c2ccc3c(c2)OCO3)c1=O	-11.3	-6.0	1.1	3.3	-0.5	1.8
Cc1cc(=S)nc(-c2ccccn2)[nH]1	4.2	-0.5	-10.3	-1.1	11.4*	0.5
COC(=O)C1CCN(C2=C(NS(=O)(=O)c3ccc(Cl)cc3)C(=O)c3ccccc3C2=O)CC1	2.6	-4.7	-7.2	-1.3	8.4*	-0.8
CN(C)c1ccc(/C=C(\NC(=O)c2ccccc2)C(=O)NCc2ccncc2)cc1	-5.1	-4.4	-0.8	-1.1	-1.4	4.7*
Cc1cc(NCCN2CCOCC2)c2ccc3ccccc3c2n1	2.6	-12.1	-11.1	-3.3	8.8*	0.6
O=C(CCCl)N1c2ccccc2C=Cc2ccccc21	1.1	-4.8	-2.2	.	.	-0.7
COc1cccc(/C=C2\SC(=S)N(CCC(=O)NC3C=CS(=O)(=O)C3)C2=O)c1 (stereo unspecified)	-4.8	-8.2	-16.4	8.2*	-0.2	0.1
O=C(COc1ccc2c3c(c(=O)oc2c1)CCCC3)NCCCN1CCOCC1	0.2	-13.1	-3.3	-0.7	10.9*	2.7
Clc1cccc(-c2ccc(CNCc3ccccn3)o2)c1	-0.9	-1.0	7.0	-6.3	11.3*	-0.1
CS(=O)(=O)c1ccc(Cl)c(NC(=O)C2CCCCN2S(=O)(=O)c2ccccc2)c1 (stereo unspecified)	-0.8	-2.1	-3.5	.	.	-0.4
Cc1c(O)c(CN(C)C)cc2c1oc(=O)c1ccccc12	-11.7	-0.4	-16.1	-1.3	11.0*	0.6
C=CCN1C[C@H](COC(=O)CSc2ccccc2)Oc2cccc(F)c2S1(=O)=O	.	.	.	.	.	0.1
CC1CC(C)CN(C(=O)c2cccc(N3C(=O)c4ccccc4C3=O)c2)C1 (stereo unspecified)	-3.7	-1.7	-6.6	.	.	0.1
COc1cccc(N(CC(=O)NCCSCc2ccco2)S(=O)(=O)c2ccccc2)c1	-5.8	-6.8	-0.1	5.0*	1.4	-0.6
COc1ccc(C=NNC(=O)NN=Cc2ccc(OC)c(OC)c2)cc1OC	-14.5	-5.1	-4.3	.	.	2.8
O=S1(=O)CC(O)C(NCc2ccco2)C1 (stereo unspecified)	3.2	-11.9	-3.6	-1.7	-1.5	-0.7

Assay outcomes from PubChem.
